Compound activity (PubChem)
Many of the other results were omitted from the sample, so hits are more common in it than they were.
PolyA inh – polyadenylation inhibitors in yeast reporter cells, primary screen, luminescence, S. cerevisiae | AID 1875, 2009 | S. cerevisiae SKY197-pL101 polyadenylation reporter, beta-gal luminescence; efflux-impaired pdr1/pdr3 knockout yeast; score 100 = 6 SD above DMSO | 300,000 compounds, 0.02% hits | activity score, % at 12 µM;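 active = lowest replicate activity score at least 50, where 100 means six control SD above control mean; inconclusive = lowest score under 50 but half or more replicates reach 50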;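 also: yeast exposed to compound for 9 h at 30 °C; higher score means more reporter readthrough which indicates perturbed polyadenylation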
NALP3 yeast inh – NALP3 inflammasome inhibitors in reconstituted yeast, primary screen, luminescence, uHTS. Yeast reconstituted NLRP3/ASC/caspase-1, beta-gal luminescence, 24 h. inhibition, % at 10 µM. 330,000 compounds, 0.39% hits. AID 2825, 2010;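 active = inhibition of 50% or more; inactive = inhibition below 50%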;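 also: plate controls were induced DMSO wells for no effect and uninduced yeast grown without galactose for full effect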
L major viab – Leishmania major promastigote growth inhibition, primary screen | Leishmania major promastigotes, resazurin fluorescence viability | inhibition, % at 10 µM | 200,000 compounds, 9% hits | AID 1063, 2008; in the data active = inhibition above about 50%;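 also: promastigotes grown with compound for 44 hours at 28 °C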
T cruzi repl – inhibitors of intracellular T. cruzi growth, primary screen, luminescence, NIH3T3 host cells; T. cruzi beta-gal in NIH3T3, 90 h; AID 1885, 2009; inhibition, % (concentration not given with the values); 300,000 compounds, 1.4% hits;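 active = mean inhibition across valid replicates above about 55%, limit read from the data; inconclusive = mean below that limit but half or more replicates reach it; inactive = mean below it, under half of replicates reach it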;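 also: signal also drops with host cell toxicity which is not excluded here; 0% = plate median of DMSO wells and 100% = zero luminescence signal; higher percent means less beta-gal luminescence so fewer parasites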
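assay system = mouse NIH/3T3 fibroblasts infected with β-gal-expressing T. cruzi Tulahuen C4 | input = 5,000 NIH/3T3 host cells per well | buffer or medium = DMEM plus 2% FBS | timing = 3 h host attachment, then at least 90 h co-culture | measured by = GalScreen luminescence, 60 min | evaluation = luminescence reflecting intracellular parasite burden, expressed as percent inhibition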
NALP1 inh – NALP1 inflammasome inhibitors in reconstituted yeast, colorimetric, S. cerevisiae, triplicate retest. S. cerevisiae NALP1/ASC/caspase-1 growth, X-gal OD620, 72 h. inhibition, % at 10 µM. 280,000 compounds, 0.61% hits; in the data active = inhibition mostly above about 24%, no sharp cut-off; inactive = mostly below about 32%
Calb FLC – C. albicans growth inhibition with fluconazole, primary screen, CaCi-2 strain, Alamar Blue fluorescence; C. albicans CaCi-2 (fluconazole-resistant clinical isolate) + fluconazole, 48 h; growth inhibition, % (no concentration beside the values); 300,000 compounds, 0.57% hits; AID 1979, 2009;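 active = growth inhibition above about 58% in most replicates, limit read from the data, passing the limit was not always enough; inconclusive = exactly half the replicates above a set limit; inactive = most replicates below a set limit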;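 also: all wells also contain fluconazole at 8 µg/ml as a sub-toxic cotreatment; 0% = median of DMSO wells and 100% = median of geldanamycin control wells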
Numbers without * were called inactive; u = inconclusive; x = no result given.

SMILES	PolyA inh	NALP3 yeast inh	L major viab	T cruzi repl	NALP1 inh	Calb FLC
COc1ccc(N2CCN(c3nc4ccc(C)cn4c(=O)c3C=O)CC2)cc1	-8	23	14	13	-1	41
O=C1C2C(c3ccccc3)CC=CC2[C@H](c2cccc([N+](=O)[O-])c2)N1Cc1ccccc1 (some centres not stated)	-5	15	x	56*	10	1
CCOc1ccccc1NC(=S)N(CCCN1CCOCC1)Cc1cn(C)c2ccccc12	16	6	65*	14	-6	11
COc1cc(Nc2ccccc2Cl)c([N+](=O)[O-])nc1[N+](=O)[O-]	-4	21	83*	u	6	-6
COc1cccc(CNC(=O)c2cc(S(=O)(=O)N3CCCC3)cn2C)c1	8	-2	x	-5	18	-5
CC1c2ccccc2SC(CCCN(C)C)c2ccccc21 (configuration not stated)	-10	-9	100*	55*	21	-9
CC(=O)c1cccc(NC(=O)c2oc(C)nc2C)c1	-4	12	72*	-14	-25	u
O=S1(=O)CC=C(CSC(=S)NC2CCS(=O)(=O)C2)C1 (configuration not stated)	x	11	76*	-9	10	29
Cc1ccc(S(=O)(=O)/N=C(/Nc2ccc(F)cc2F)c2ccc(F)cc2)cc1	-7	-6	x	-11	32	-13
COc1ccc(C(c2nnnn2CC2CCCO2)N2CCN(c3ccccc3)CC2)cc1 (configuration not stated)	-10	16	-2	-15	10	-4
CC1=CC(C)(C)Nc2ccccc21	12	-8	17	75*	-4	6
CCOC(=O)c1ccc(-n2cncn2)nc1	5	-5	-6	2	-2	9
O=C(CC1S/C(=N/N=C/c2cccs2)NC1=O)Nc1ccc(Cl)cc1 (configuration not stated)	19	22	99*	-15	13	0
O=C1CC(c2ccccc2F)c2cc3c(cc2N1)CCC3 (configuration not stated)	-19	28	97*	-4	-5	11
Cc1ccc(N(CC(=O)NCCSCc2ccco2)S(=O)(=O)c2ccc(F)cc2)cc1	5	20	69*	12	1	-20
Cc1oc(-c2ccccc2F)nc1CSCC(=O)NC1CCC(C)CC1 (configuration not stated)	-14	12	x	14	14	0
COC(=O)Cc1ccc(NC(=S)NCc2cccc(OC)c2)cc1	13	11	-5	3	-3	-18
COCCCNC(=O)/C=C/c1ccc(Cl)cc1Cl	4	12	-2	1	-2	-3
CC/C(=C\c1oc2cc3ccccc3cc2[n+]1CC)Nc1ccccc1	-25	5	100*	11	-2	47
Cc1ccc(CN2CCC(n3nccc3NC(=O)CCOc3ccccc3)CC2)cc1C	-2	11	x	24	9	-14
COc1ccc(CCn2c(Br)nc3c2c(=O)[nH]c(=O)n3C)cc1	-9	11	91*	-22	4	0
O=C(CSc1ccccc1)N1CCN(C(=O)c2ccco2)CC1	-2	5	-9	-4	-27	-7
C=CCOc1ccccc1CNc1cccc(F)c1	-19	10	-8	4	28	-1
O=C(NNc1ccc(C(F)(F)F)cc1[N+](=O)[O-])c1ccc(NS(=O)(=O)c2ccc(F)cc2)cc1	1	x	52*	-1	-3	13
CCOC(=O)N1CCC(NC(=O)c2cc(C(=O)Nc3ccc(OC)c(OC)c3)ccc2CO)CC1	-10	-6	-1	-8	-6	3
SMILES	PolyA inh	NALP3 yeast inh	L major viab	T cruzi repl	NALP1 inh	Calb FLC
COc1ccccc1NC(=O)C(C)N1C(=O)C2CCCCC2C1=O (configuration not stated)	x	0	x	x	x	x
O=C(NC(=S)Nc1ccc(N2CCCCC2)cc1)c1ccc2c(c1)OCCO2	-11	-1	64*	13	30	-3
Cc1ccc2[nH]c(=O)c(CN(CC3CCCO3)C(=S)Nc3ccccc3)cc2c1 (configuration not stated)	3	7	54*	2	33	-5
O=C(CN1CCN(C2CCCCC2)CC1)NCCC1=CCCCC1	0	7	94*	-6	-9	-17
CN1C2CCC1/C(=C\c1ccccc1)C(=O)/C2=C\c1ccccc1	-9	33	94*	21	-1	17
Clc1ccccc1/C=N/N1CCN(Cc2ccccc2)CC1	13	18	x	3	10	5
O=S(=O)(c1ccc2ccccc2c1)N1CCN(C2CCN(Cc3ccccc3)CC2)CC1	3	30	97*	45	-6	1
CC1CCN(S(=O)(=O)N2CCC(C(=O)NCCC3=CCCCC3)CC2)CC1	10	28	3	2	-12	-20
COc1ccc(Cl)cc1NC(=S)N(CCCN1CCOCC1)Cc1cn(C)c2ccccc12	3	18	100*	32	-7	7
CCC(C)(C)n1nnnc1CN(Cc1ccc(Cl)cc1)Cc1ccco1	-8	-1	56*	35	34	1
O=C(CN(c1ccc(Cl)cc1)S(=O)(=O)c1ccc(Cl)c([N+](=O)[O-])c1)NCCc1ccccc1	5	16	-2	74*	12	-4
COc1ccc(-c2nc(CCl)cs2)cc1	2	15	11	6	4	u
CC(C)c1ccccc1NC(=S)N1CCN(Cc2ccc3c(c2)OCO3)CC1	-23	18	77*	14	-9	-8
CC(C)C(NC(=O)c1ccccc1F)C(=O)OCC(=O)c1ccc(F)cc1 (configuration not stated)	27	1	4	-11	-18	-4
CCn1c(N)nc2c1c(=O)n(C)c(=O)n2C	17	0	-4	-12	x	0
CC1=NN(c2nc(-c3ccc(C)cc3)cs2)C(=O)C1N=Nc1cccc(C)c1 (configuration not stated)	19	11	86*	-16	18	-5
C=CCn1c(=NC(=O)c2ccc(S(=O)(=O)N3CCCc4ccccc43)cc2)sc2cc(S(N)(=O)=O)ccc21	0	-3	100*	45	16	-9
CCN(CC(=O)NCc1ccc(F)cc1)C(=O)c1ccc(COc2ccccc2)cc1	21	9	x	8	9	-4
Cc1ccc(S(=O)(=O)c2cnc(-c3ccccc3)nc2Oc2ccccc2)cc1	x	x	0	x	6	x
